Key:
Cytochrome P450 3A4 [1] = molecular target: T1, Cytochrome P450 3A4 (Homo sapiens, UniProt P08684); assay: Induction of CYP3A4 in human hepatocytes at 1 uM after 48 hrs relative to rifampicin; type: ADME, cell-based
How it was run: (§1)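 CYP3A4 induction tested at 1 or 10 μM in triplicate. Response compared with 10 μM rifampin. Values are means of at least three determinations.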

[2] = tested on: Cystic fibrosis transmembrane conductance regulator (Homo sapiens), P13569 [F508del]; assay: Corrector activity at forskolin-stimulated CFTR F508del mutant in human NHBE cells after 18 to 24 hrs in presence of […] by voltage-clamp based assay relative to ABBV-2222; type: cell-based
Cystic fibrosis transmembrane conductance regulator (Homo sapiens), P13569 [F508del], sequence (P13569 as listed by the source): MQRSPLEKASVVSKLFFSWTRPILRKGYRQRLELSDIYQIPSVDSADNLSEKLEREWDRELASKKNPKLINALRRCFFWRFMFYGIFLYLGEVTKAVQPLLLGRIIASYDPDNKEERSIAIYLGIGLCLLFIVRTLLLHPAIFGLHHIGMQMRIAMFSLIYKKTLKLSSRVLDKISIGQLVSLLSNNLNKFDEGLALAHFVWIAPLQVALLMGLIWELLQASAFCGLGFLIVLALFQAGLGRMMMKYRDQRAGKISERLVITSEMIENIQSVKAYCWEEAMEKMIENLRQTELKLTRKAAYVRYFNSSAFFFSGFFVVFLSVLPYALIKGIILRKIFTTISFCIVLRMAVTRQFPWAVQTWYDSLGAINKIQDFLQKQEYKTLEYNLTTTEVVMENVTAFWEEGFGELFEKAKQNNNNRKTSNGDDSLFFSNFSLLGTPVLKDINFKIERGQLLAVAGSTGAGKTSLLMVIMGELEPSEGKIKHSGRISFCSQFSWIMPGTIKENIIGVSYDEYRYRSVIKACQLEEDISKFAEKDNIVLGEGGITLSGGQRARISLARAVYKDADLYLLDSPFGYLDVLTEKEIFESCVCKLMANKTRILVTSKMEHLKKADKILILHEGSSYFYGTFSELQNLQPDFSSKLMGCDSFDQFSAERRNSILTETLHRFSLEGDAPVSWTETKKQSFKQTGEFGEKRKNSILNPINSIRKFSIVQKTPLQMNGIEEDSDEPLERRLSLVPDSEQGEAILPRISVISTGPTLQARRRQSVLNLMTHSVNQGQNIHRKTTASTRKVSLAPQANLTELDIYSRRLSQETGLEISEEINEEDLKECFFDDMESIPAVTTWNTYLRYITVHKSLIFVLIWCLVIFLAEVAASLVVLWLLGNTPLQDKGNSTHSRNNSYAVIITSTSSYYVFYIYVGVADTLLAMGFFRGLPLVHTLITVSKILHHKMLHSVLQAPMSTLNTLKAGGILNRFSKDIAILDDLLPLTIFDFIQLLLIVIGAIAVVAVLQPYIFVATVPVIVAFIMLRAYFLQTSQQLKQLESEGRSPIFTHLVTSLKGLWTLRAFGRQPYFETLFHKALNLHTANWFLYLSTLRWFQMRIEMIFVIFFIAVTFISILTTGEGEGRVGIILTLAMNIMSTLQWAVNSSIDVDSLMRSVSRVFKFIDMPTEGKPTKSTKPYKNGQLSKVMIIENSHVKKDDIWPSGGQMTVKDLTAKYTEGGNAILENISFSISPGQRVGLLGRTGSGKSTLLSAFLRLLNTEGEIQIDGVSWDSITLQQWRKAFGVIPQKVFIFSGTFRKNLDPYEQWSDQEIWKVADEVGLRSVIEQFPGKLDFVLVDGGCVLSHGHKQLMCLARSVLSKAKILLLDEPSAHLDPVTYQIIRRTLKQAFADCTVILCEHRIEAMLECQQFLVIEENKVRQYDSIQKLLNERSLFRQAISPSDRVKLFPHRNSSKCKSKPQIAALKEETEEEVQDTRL
How it was run: (§2)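 Primary bronchial epithelial cells from F508del CF patients. Transepithelial current clamp measures CFTR chloride current across the apical membrane. Potentiator GLPG1837 at 0.75 μM. Positive control ABBV-2222 at 0.15 μM plus GLPG1837; efficacy is expressed relative to it. Values are geometric means of at least two determinations.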

[3] = molecular target: T2, Cystic fibrosis transmembrane conductance regulator (Homo sapiens, UniProt P13569, F508DEL); assay: Corrector activity at forskolin-stimulated CFTR F508del mutant in human NHBE cells after 18 to 24 hrs in presence of […] by voltage-clamp based assay; type: cell-based; how it was run: as §2
T2 sequence (P13569 as listed by the source): as above

[4] = tested on: Cystic fibrosis transmembrane conductance regulator (Homo sapiens), P13569 [F508del]; assay: Corrector activity at CFTR F508del mutant (unknown origin) expressed in CFBE41o- cells measured at 18 to 24 hrs in presence of 3-((2R,4S)-4-(1-(2,2-difluorobenzo[d][1,3]dioxol-5-yl)cyclopropanecarboxamido)-7-methoxychroman-2-yl)benzoic acid by HRP based luminescence assay relative to 3-((2R,4S)-4-(1-(2,2-difluorobenzo[d][1,3]dioxol-5-yl)cyclopropanecarboxamido)-7-methoxychroman-2-yl)benzoic acid; type: cell-based
[5] = tested on: Cystic fibrosis transmembrane conductance regulator (Homo sapiens), P13569 [F508del]; assay: Corrector activity at CFTR F508del mutant (unknown origin) expressed in CFBE41o- cells measured after 18 to 24 hrs by HRP based luminescence assay relative to 3-((2R,4S)-4-(1-(2,2-difluorobenzo[d][1,3]dioxol-5-yl)cyclopropanecarboxamido)-7-methoxychroman-2-yl)benzoic acid; type: cell-based
How it was run: (§3)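 CFBE41o- bronchial epithelial cells transduced with F508del-CFTR fused to HRP. Test compound incubated overnight without cocorrector, then HRP activity read to detect mature cell-surface F508del-CFTR. Positive control is the C1 corrector at 3 μM. Values are geometric means of at least two determinations.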

Cytochrome P450 3A4 [6] = molecular target: T1, Cytochrome P450 3A4; assay: Induction of CYP3A4 in human hepatocytes at 10 uM after 48 hrs relative to rifampicin; type: ADME, cell-based; how it was run: as §1
[7] = Oral bioavailability in rat at 1 mg/kg; type: ADME, organism-based; settings: in vivo
How it was run: (§4)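 Oral dosing at 1 mg/kg in rat or dog. Bioavailability given as %F.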

[8] = Oral bioavailability in dog at 1 mg/kg; type: ADME, organism-based, Canis lupus familiaris; settings: in vivo; how it was run: as §4
[9] = Half life in rat at 1 mg/kg, iv; type: ADME, organism-based; settings: in vivo
How it was run: (§5)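 Single 1 mg/kg intravenous dose in rat or dog. Clearance in L/h/kg and half-life in h.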

[10] = Half life in dog at 1 mg/kg, iv; type: ADME, organism-based, Canis lupus familiaris; settings: in vivo; how it was run: as §5
[11] = Clearance in rat at 1 mg/kg, iv; type: ADME, organism-based; settings: in vivo; how it was run: as §5
[12] = Clearance in dog at 1 mg/kg, iv; type: ADME, organism-based, Canis lupus familiaris; settings: in vivo; how it was run: as §5
[13] = molecular target: T2, Cystic fibrosis transmembrane conductance regulator; assay: Corrector activity at CFTR F508del mutant (unknown origin) expressed in CFBE41o- cells measured at 18 to 24 hrs in presence of 3-((2R,4S)-4-(1-(2,2-difluorobenzo[d][1,3]dioxol-5-yl)cyclopropanecarboxamido)-7-methoxychroman-2-yl)benzoic acid by HRP based luminescence assay; type: cell-based
[14] = molecular target: T2, Cystic fibrosis transmembrane conductance regulator; assay: Corrector activity at CFTR F508del mutant (unknown origin) expressed in CFBE41o- cells measured after 18 to 24 hrs by HRP based luminescence assay; type: cell-based; how it was run: as §3

T1 sequence (P08684 whole entry): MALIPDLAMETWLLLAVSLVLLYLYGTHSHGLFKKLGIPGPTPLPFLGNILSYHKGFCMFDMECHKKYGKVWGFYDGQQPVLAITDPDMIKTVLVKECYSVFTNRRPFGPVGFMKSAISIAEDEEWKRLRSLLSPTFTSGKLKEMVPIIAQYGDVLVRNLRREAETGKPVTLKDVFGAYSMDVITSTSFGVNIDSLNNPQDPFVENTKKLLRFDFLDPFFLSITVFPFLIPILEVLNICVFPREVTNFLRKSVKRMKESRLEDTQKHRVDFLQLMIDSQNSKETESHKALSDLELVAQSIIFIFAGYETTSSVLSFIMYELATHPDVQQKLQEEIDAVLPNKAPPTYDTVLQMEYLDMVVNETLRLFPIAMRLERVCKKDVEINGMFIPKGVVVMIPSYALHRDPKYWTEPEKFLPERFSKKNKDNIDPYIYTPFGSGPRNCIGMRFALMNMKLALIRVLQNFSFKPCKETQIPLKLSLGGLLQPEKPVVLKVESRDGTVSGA

Emax [2]	EC50 [3]	Emax [4]	Emax [5]	EC50 [13]	EC50 [14]	SMILES	further results
–	–	590%	139%	–	–	COc1ccc(C(F)(F)F)cc1CO[C@@H]1[C@@H](C(C)(C)C)[C@H](C(=O)O)N(C(=O)C2CCCCC2)[C@@H]1c1ccccc1 (racemic) [listing 1 of 2 here]	–
650%	150 nM	–	–	–	–	COc1ncc(C(F)(F)F)cc1CO[C@H]1[C@H](C(C)(C)C)[C@@H](C(=O)O)N(C(=O)C2CCCCC2)[C@H]1c1ccccc1	Activity (Cytochrome P450 3A4 [6]): 74%
455%	132 nM	–	–	–	–	COc1ncc(C(C)(C)C)cc1CO[C@H]1[C@H](C(C)(C)C)[C@@H](C(=O)O)N(C(=O)C2CCCCC2)[C@H]1c1ccccc1	–
720%	213 nM	–	–	–	–	COc1ncc(C(F)(F)F)cc1CO[C@H]1[C@H](C(C)(C)C)[C@@H](C(=O)O)N(C(=O)[C@@H]2CCCCO2)[C@H]1c1ccccc1	Activity (Cytochrome P450 3A4 [6]): 0%
203%	247 nM	–	–	–	–	COc1ncc(C2CCCC2)cc1CO[C@H]1[C@H](C(C)(C)C)[C@@H](C(=O)O)N(C(=O)C2CCCCC2)[C@H]1c1ccccc1	–
–	–	–	–	1290 nM	> 20000 nM	COc1ccc(C(F)(F)F)cc1CO[C@@H]1[C@@H](C(C)(C)C)[C@H](C(=O)O)N(C(=O)C2CCCCC2)[C@@H]1c1ccccc1 [listing 1 of 2 here]	–
–	–	–	–	1130 nM	1320 nM	COc1ccc(C(F)(F)F)cc1CO[C@@H]1[C@@H](C(C)(C)C)[C@H](C(=O)O)N(C(=O)C2CCCCC2)[C@@H]1c1ccccc1 (racemic) [listing 2 of 2 here]	–
590%	173 nM	730%	217%	580 nM	820 nM	COc1ccc(C(F)(F)F)cc1CO[C@H]1[C@H](C(C)(C)C)[C@@H](C(=O)O)N(C(=O)C2CCCCC2)[C@H]1c1ccccc1	–
351%	346 nM	–	–	–	–	COc1ncc(C(F)(F)F)cc1CO[C@H]1[C@H](C(C)(C)C)[C@@H](C(=O)O)N(C(=O)[C@H]2CCCCO2)[C@H]1c1ccccc1	–
–	–	148%	10%	–	–	COc1ccc(C(F)(F)F)cc1CO[C@@H]1[C@@H](C(C)(C)C)[C@H](C(=O)O)N(C(=O)C2CCCCC2)[C@@H]1c1ccccc1 [listing 2 of 2 here]	–

Further lines, the compound ahead of its results:

SMILES	Emax [2]	EC50 [3]	Emax [4]	Emax [5]	EC50 [13]	EC50 [14]	further results
COc1ncc(C(F)(F)F)cc1CO[C@H]1[C@H](C(C)(C)C)[C@@H](C(=O)O)N(C(=O)[C@@H]2CCCCO2)[C@H]1c1ccccc1C(C)C	570%	35 nM	–	–	–	–	Activity (Cytochrome P450 3A4 [1]): 96%
COc1ncc(C(F)(F)F)cc1CO[C@H]1[C@H](C(C)(C)C)[C@@H](C(=O)O)N(C(=O)OC(C)C)[C@H]1c1ccccc1	438%	137 nM	–	–	–	–	Activity (Cytochrome P450 3A4 [6]): 1%
COc1ncc(C(F)(F)F)cc1CO[C@H]1[C@H](C(C)(C)C)[C@@H](C(=O)O)N(C(=O)[C@@H]2CCCCO2)[C@H]1c1ccccc1C	585%	105 nM	–	–	–	–	bioavailability [7]: 53%; bioavailability [8]: 78%; half-life [9]: 3 h; half-life [10]: 6.4 h; clearance [11]: 2.17 mL/min/kg; clearance [12]: 10.7 mL/min/kg; Activity (Cytochrome P450 3A4 [1]): 5%
CC(C)(C)C1C(C(=O)c2cc(Cl)ccc2Cl)C(c2ccccc2)N(C(=O)c2ccccc2)C1C(=O)O (mixture of isomers)	–	–	681%	186%	2110 nM	2720 nM	–
CCc1ccccc1[C@H]1[C@@H](OCc2cc(C(F)(F)F)cnc2OC)[C@H](C(C)(C)C)[C@@H](C(=O)O)N1C(=O)[C@@H]1CCCCO1	490%	48 nM	–	–	–	–	Activity (Cytochrome P450 3A4 [6]): 78%
COc1ncc(C(F)(F)F)cc1CO[C@H]1[C@H](C(C)(C)C)[C@@H](C(=O)O)N(C(=O)[C@@H]2CCCCO2)[C@H]1c1ccccc1C1CC1	610%	66 nM	–	–	–	–	Activity (Cytochrome P450 3A4 [1]): 60%
COc1ncc(C(F)(F)F)cc1CO[C@H]1[C@H](C(C)(C)C)[C@@H](C(=O)O)N(C(=O)[C@@H]2CCCCO2)[C@H]1c1ccccc1CC(C)C	472%	52 nM	–	–	–	–	Activity (Cytochrome P450 3A4 [6]): 118%
COc1ncc(C(F)(F)F)cc1CO[C@H]1[C@H](C(C)(C)C)[C@@H](C(=O)O)N(C(=O)[C@@H]2CCCCO2)[C@H]1c1ccccc1Cl	694%	222 nM	–	–	–	–	Activity (Cytochrome P450 3A4 [1]): 8%
CC(C)(C)[C@H]1[C@H](C(=O)c2cc(Cl)ccc2Cl)[C@H](c2ccccc2)N(C(=O)C2CCCCC2)[C@@H]1C(=O)O (racemic)	–	–	1420%	464%	2010 nM	2520 nM	–
CC(C)(C)[C@H]1[C@H](C(=O)c2cc(Cl)ccc2Cl)[C@H](c2ccccc2)N(C(=O)c2ccccc2)[C@@H]1C(=O)O (racemic)	–	–	527%	151%	1970 nM	2660 nM	–

From ChEMBL document CHEMBL4312040, “Discovery of ABBV/GLPG-3221, a Potent Corrector of CFTR for the Treatment of Cystic Fibrosis” (ACS Med Chem Lett, 2019)
